Here are results for five compounds from PMC7188312 (Nature, 2019).

One data set has as its system E. coli. As to conditions: cited from earlier work.
The next data set has as its system K. pneumoniae. As to conditions: cited from earlier work.
For data set [1], the system named is Pseudomonas aeruginosa PAO1. Nature of the data set: MIC, microbroth dilution. In kind it is cell-based.
For data set [2], the system named is P. aeruginosa pmrB 523C>T. In words: MIC, microbroth dilution. In kind it is cell-based. As to conditions: Pseudomonas aeruginosa.
The test system of data set [3] is Klebsiella pneumoniae ATCC 700603. Nature of the data set: MIC, microbroth dilution. In kind it is cell-based.
For a further data set, the system named is E. coli AR350 (mcr-1). Nature of the data set: MIC, microbroth dilution. As to conditions: Escherichia coli. In kind it is cell-based.
In data set [4] the test system is Salmonella Typhimurium LT2 ATCC 19585. In words: MIC, microbroth dilution, anaerobic. Type of data set: cell-based. As to conditions: Salmonella enterica, ATCC19585|TYPHIMURIUM
The subject of data set [5] is Acinetobacter baumannii ATCC 17978. In words: MIC, microbroth dilution. In kind it is cell-based. As to conditions: ATCC17978.
In data set [6] the test system is Enterobacter cloacae ATCC 13047. In words: MIC, microbroth dilution, anaerobic. In kind it is cell-based. As to conditions: ATCC13047.
In data set [7] the test system is Proteus mirabilis KLE 2600. In words: MIC, microbroth dilution, anaerobic. Type of data set: cell-based. As to conditions: KLE2600.
Data set [8] concerns Mycobacterium tuberculosis mc^26020. Nature of the data set: MIC, resazurin. Type of data set: cell-based.
In data set [9] the test system is Bacteroides fragilis ATCC 25285. Nature of the data set: MIC, microbroth dilution, anaerobic. In kind it is cell-based. As to conditions: ATCC25285.
In data set [10] the test system is Bacteroides xylanisolvens KLE 2253. Nature of the data set: MIC, microbroth dilution, anaerobic. As to conditions: KLE2253. In kind it is cell-based.
For data set [11], the system named is Bacteroides caccae KLE 2423. In words: MIC, microbroth dilution, anaerobic. In kind it is cell-based. As to conditions: KLE2423.
In data set [12] the test system is Faecalibacterium prausnitzii KLE 2243. Nature of the data set: MIC, microbroth dilution, anaerobic. As to conditions: KLE2243. In kind it is cell-based.
In data set [13] the test system is Haemophilus parainfluenzae KLE 2367. Nature of the data set: MIC, microbroth dilution, anaerobic. In kind it is cell-based. As to conditions: KLE2367.
Data set [14] concerns Stenotrophomonas maltophilia KLE 11416. In words: MIC, microbroth dilution, anaerobic. In kind it is cell-based. As to conditions: KLE11416.
Data set [15] is described as follows: Cytotoxicity, microplate Alamar Blue assay. Type of data set: cell-based. As to conditions: human, HepG2 liver hepatocellular carcinoma cells (ATCC HB-8065). Put shortly:
(§1)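 FaDu, HepG2 and HEK293-RFP cells were grown in Eagle's MEM with 10% FBS at 37°C, 5% CO2. Cells were seeded in exponential growth, and after 24 h the medium was replaced with fresh medium holding 2-fold serial dilutions of test compound made in water. After 72 h, resazurin was added to a final 0.15 mM. […] was read 3 h later. Biological replicates.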

The nature of data set [16]: Cytotoxicity, microplate Alamar Blue assay. As to conditions: human, FaDu pharynx squamous cell carcinoma cells (ATCC HTB-43). Type of data set: cell-based. Put shortly: as §1
Data set [17] can be described thus: Cytotoxicity, microplate Alamar Blue assay. As to conditions: human. Type of data set: cell-based. The gist of the method:
as §1

Data set [18] deals with E. coli clinical isolates. Nature of the data set: microbe, parasite or virus in culture. Type of data set: cell-based. As to conditions: Escherichia coli, E. coli ESBL JMI 1043856.
Data set [19] deals with K. pneumoniae clinical isolates. Nature of the data set: microbe, parasite or virus in culture. As to conditions: Klebsiella pneumoniae, K. pneumoniae ESBL JMI 1052654. In kind it is cell-based.
A further data set addresses BAM complex, wild type (Escherichia coli, UniProt P0A940). Nature of the data set: BAM folding assay. In kind it is biochemical, E. coli. As to conditions: WT BAM-nanodiscs, increasing concentrations.
A further data set has as its target WT BAM (BamA of BAM) (Escherichia coli, UniProt P0A940). In words: Isothermal Titration Calorimetry. In kind it is binding, E. coli. As to conditions: same concentration range as darobactin. Put shortly:
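BAM was expressed with 0.5 mM IPTG for 3 h, extracted from membranes in DDM and Ni-NTA purified. ITC ran at 25°C in duplicate: 20 μM BAM in 1xPBS with 0.05% DDM in the cell, 200 μM ligand in the syringe, 20 injections 300 s apart, stirring at 300 rpm. Ligand-into-buffer heats were measured as a control. Data were fitted to an independent binding model.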

Data set [20] deals with BAM complex (BamABCDE), wild type (E. coli) (UniProt P0A940). In words: ITC.
The next data set deals with E. coli MG1655. In words: LPS binding assay. Type of data set: cell-based. As to conditions: LPS from E. coli O55:B5, 0.5–100 μg ml^−1. The gist of the method:
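Microbroth dilution: E. coli MG1655 at OD600 0.001 in cation-adjusted MHIIB was added to wells holding purified E. coli O55:B5 LPS (0.5–100 μg ml−1) plus serially diluted test compound or polymyxin B. Plates were incubated overnight at 37°C. The growth-inhibiting concentration was read by eye, with and without LPS.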

Values after ≈ are worked out from the molar mass of the structure shown.

For the compound `NC(N)=NC(=O)CC(Nc1nc(N=C(N)N)nc(NC2CCC(NC(=O)Cn3nnc(-c4ccc(F)cc4)n3)CC2)n1)C1CC1` (centres unmarked) [MRL-494], the results for the MIC in the data set with E. coli and in the data set on K. pneumoniae were 15 µg/mL (≈ 24.1 µM) and 62 µg/mL (≈ 99.6 µM), respectively.

As for `CC1(C)S[C@@H]2[C@H](NC(=O)[C@H](N)c3ccccc3)C(=O)N2[C@H]1C(=O)O` [ampicillin], the MIC is above 128 µg/mL in data set [1]; above 128 µg/mL in data set [2]; 128 µg/mL (≈ 366 µM) in data set [3] (ATCC700603); above 128 µg/mL in [3] (ATCC700603, K. pneumoniae ATCC700603 (SHV-18)); above 128 µg/mL against E. coli AR350 (mcr-1); 2 µg/mL (≈ 5.72 µM) in data set [4]. Also, the MIC in data set [5] was 64 µg/mL (≈ 183 µM); in [6], above 128 µg/mL; in data set [7] it was above 128 µg/mL; in data set [8], 16 µg/mL (≈ 45.8 µM); in data set [9] it was 128 µg/mL (≈ 366 µM); in data set [10], 1 µg/mL (≈ 2.86 µM). For the same compound, the MIC was 2 µg/mL (≈ 5.72 µM) in data set [11]; 64 µg/mL (≈ 183 µM) in data set [12]; 128 µg/mL (≈ 366 µM) in data set [13]; above 128 µg/mL in data set [14]; above 128 µg/mL in [18]; above 128 µg/mL in data set [19]. The IC50 at 72 h in data set [15], in data set [16] and in data set [17] was above 128 µg/mL in each case.

WNWSKSF: the “inhibition of BAM-ND activity” value against BAM complex, wild type is on record as “only minimal effects”; at BAM complex, wild type (listed as linear peptide), “no inhibitory activity”. In addition, the “binding to BAM by ITC” value on WT BAM (BamA of BAM) is reported as “no binding”.

For darobactin (peptide), in data set [20], the Kd turned out to be 1200 nM and the dH is -25 kcal/mol.

For polymyxin B, the “effect of added purified LPS on antibiotic activity (MIC)” value in the data set with E. coli MG1655 is reported as “antagonized polymyxin activity”.
